Data published in ChEMBL document CHEMBL5230144, “Synthesis and Biological Evaluation of Celastrol Derivatives with Improved Cytotoxic Selectivity and Antitumor Activities” (J Nat Prod, 2021).
Activity calls are given as the source filed them. The calls are words filed in the database; no cut-off is given here.

How the values were obtained:
[1] = biological target: T1, Heat shock protein HSP 90-beta/Hsp90 co-chaperone Cdc37 (Homo sapiens, UniProt P08238+Q16543); assay: Disruption of His-tagged full length HSP90 (unknown origin)/GST-tagged Cdc37 (unknown origin) measured after 1 hr by HTRF method; type: protein-complex assay
T1 sequence (P08238 whole entry): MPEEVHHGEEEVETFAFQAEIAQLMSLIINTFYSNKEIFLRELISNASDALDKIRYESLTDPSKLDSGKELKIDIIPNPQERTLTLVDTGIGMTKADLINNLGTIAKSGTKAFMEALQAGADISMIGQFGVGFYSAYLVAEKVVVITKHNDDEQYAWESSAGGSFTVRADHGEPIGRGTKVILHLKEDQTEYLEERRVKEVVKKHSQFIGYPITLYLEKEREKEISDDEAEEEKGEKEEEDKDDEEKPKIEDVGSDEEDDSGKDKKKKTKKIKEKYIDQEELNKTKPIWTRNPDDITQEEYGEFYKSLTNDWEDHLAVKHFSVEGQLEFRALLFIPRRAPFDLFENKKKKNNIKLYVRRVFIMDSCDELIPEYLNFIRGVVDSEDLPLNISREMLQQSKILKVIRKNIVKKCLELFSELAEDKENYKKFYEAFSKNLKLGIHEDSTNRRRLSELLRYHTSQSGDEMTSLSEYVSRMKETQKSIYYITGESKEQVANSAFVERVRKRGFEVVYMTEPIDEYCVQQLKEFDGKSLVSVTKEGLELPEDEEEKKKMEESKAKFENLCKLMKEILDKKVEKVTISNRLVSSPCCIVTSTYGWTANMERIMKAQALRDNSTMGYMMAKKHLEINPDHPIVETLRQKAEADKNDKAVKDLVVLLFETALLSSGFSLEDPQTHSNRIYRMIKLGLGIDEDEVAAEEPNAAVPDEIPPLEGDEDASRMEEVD
T1 sequence (Q16543 whole entry): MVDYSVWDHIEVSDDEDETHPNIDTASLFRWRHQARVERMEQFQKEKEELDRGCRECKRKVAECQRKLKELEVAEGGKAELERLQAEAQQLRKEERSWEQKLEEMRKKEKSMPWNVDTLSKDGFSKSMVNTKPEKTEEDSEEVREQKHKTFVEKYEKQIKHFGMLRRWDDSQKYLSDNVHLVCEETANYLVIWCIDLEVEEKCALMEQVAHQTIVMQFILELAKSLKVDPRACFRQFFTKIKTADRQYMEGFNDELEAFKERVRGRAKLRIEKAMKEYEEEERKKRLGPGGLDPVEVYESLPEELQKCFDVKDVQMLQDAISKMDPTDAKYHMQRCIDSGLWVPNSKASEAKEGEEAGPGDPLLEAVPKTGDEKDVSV
In short: (§1)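 HTRF in PBS with […], pH 7.3: His-tagged full-length Hsp90 and GST-tagged Cdc37 (each 250 nM final) with compound, 37 °C for 1 h. Anti-GST-Cryptate and anti-6His-XL665 then added for 0.5 h at 37 °C. Time-resolved fluorescence read at ex 320 nm, em 665/620 nm; ratio (665/620) × 10 000.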

[2] = biological target: T1, Heat shock protein HSP 90-beta/Hsp90 co-chaperone Cdc37; assay: Disruption of His-tagged full length HSP90 (unknown origin)/GST-tagged Cdc37 (unknown origin) at 50 uM measured after 1 hr by HTRF method; type: protein-complex assay; in short: as §1
[3] = Cytotoxicity against human mesenchymal bone marrow stem cells measured after 48 hrs by MTT assay; type: toxicity, cell-based
[4] = Toxicity in nude mouse xenografted with human MDA-MB-231 cells assessed as decrease of white blood cells at 10 mg/kg, po measured after 26 days; type: organism-based; details: in vivo, 624 h, time 26 day
In short: (§2)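 Female athymic nude mice (5–6 weeks) bore MDA-MB-231 xenografts and were randomized (n = 6) at a mean tumor volume of about 100 mm³. They received 10 mg/kg orally, with vehicle and carboplatin (10 mg/kg) groups. On the final day of administration, a routine blood examination counted white blood cells, red blood cells and platelets, compared against vehicle.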

[5] = Toxicity in nude mouse xenografted with human MDA-MB-231 cells assessed as decrease of red blood cells at 10 mg/kg, po measured after 26 days; type: organism-based; details: in vivo, 624 h, time 26 day; in short: as §2
[6] = Toxicity in nude mouse xenografted with human MDA-MB-231 cells assessed as decrease of platelets at 10 mg/kg, po measured after 26 days; type: organism-based; details: in vivo, 624 h, time 26 day; in short: as §2
[7] = Toxicity in nude mouse xenografted with human MDA-MB-231 cells assessed as damage to liver at 10 mg/kg, po measured after 26 days by Hand E staining method; type: organism-based; details: in vivo, 624 h, time 26 day
In short: (§3)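 Female athymic nude mice (5–6 weeks) bore MDA-MB-231 xenografts and were randomized (n = 6) once tumors averaged about 100 mm³. They were dosed orally at 10 mg/kg, alongside vehicle and carboplatin (10 mg/kg) groups. On the last day of administration, heart, liver, lungs and kidneys were examined by HE staining.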

[8] = Toxicity in nude mouse xenografted with human MDA-MB-231 cells assessed as damage to heart at 10 mg/kg, po measured after 26 days by Hand E staining method; type: organism-based; details: in vivo, 624 h, time 26 day; in short: as §3
[9] = Toxicity in nude mouse xenografted with human MDA-MB-231 cells assessed as damage to lungs at 10 mg/kg, po measured after 26 days by Hand E staining method; type: organism-based; details: in vivo, 624 h, time 26 day; in short: as §3
[10] = Toxicity in nude mouse xenografted with human MDA-MB-231 cells assessed as damage to kidney at 10 mg/kg, po measured after 26 days by Hand E staining method; type: organism-based; details: in vivo, 624 h, time 26 day; in short: as §3
HUVEC = assay: Antimigratory activity against human HUVEC cells assessed as inhibition of cell migration at 0.1 uM measured after 12 to 24 hrs by wound scratch assay; type: functional, cell-based; details: time 12-24 hrs
In short: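 HUVEC monolayers were scratched and treated, with wound closure imaged at 0, 12 and 24 h. Migration was quantified as a migration ratio relative to 0 h.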

A549 = assay: cells; details: Homo sapiens, A549, 48 h
MDA-MB-231 = assay: cells; details: Homo sapiens, MDA-MB-231, 48 h
KB = assay: cells; details: Homo sapiens, 48 h
MCF7 = assay: cells; details: Homo sapiens, MCF7, 48 h
[11] = Toxicity in nude mouse xenografted with human MDA-MB-231 cells assessed as decrease of body weight at 10 mg/kg, po measured after 26 days; type: organism-based; details: in vivo, 624 h, time 26 day
In short: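 Female athymic nude mice, 5−6 weeks old, carrying MDA-MB-231 xenografts; randomized at about 100 mm³ tumor volume, n = 6 per group. Groups were vehicle, carboplatin 10 mg/kg, celastrol 10 mg/kg and test compound 10 mg/kg oral. Body weight tracked from day 16 to day 26; blood counts taken on the last day.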

COCCOC(=O)[C@]1(C)CC[C@]2(C)CC[C@]3(C)C4=CC=C5C(=CC(=O)C(O)=C5C)[C@]4(C)CC[C@@]3(C)[C@@H]2C1
IC50 [1]: 6700 nM

CC1=C(O)C(=O)C=C2C1=CC=C1[C@@]2(C)CC[C@@]2(C)[C@@H]3C[C@](C)(C(=O)O)CC[C@]3(C)CC[C@]12C [CELASTROL]
inhibition [2]: 82.3%
IC50 at 48 h [3]: 700 nM
Activity [4]: Toxic
Activity [5]: Toxic
Activity [6]: Toxic
Activity [7]: Toxic
Activity [8]: Toxic
Activity [9]: Toxic
Activity [10]: Toxic
Activity (HUVEC): inactive
IC50 (A549): 1800 nM
IC50 (MDA-MB-231): 900 nM
IC50 (KB): 1700 nM
IC50 (MCF7): 1200 nM

CC1=C(O)C(=O)C=C2C1=CC=C1[C@@]2(C)CC[C@@]2(C)[C@@H]3C[C@](C)(C(=O)OCC4CCCCC4)CC[C@]3(C)CC[C@]12C
IC50 [1]: 2900 nM

CC1=C(O)C(=O)C=C2C1=CC=C1[C@@]2(C)CC[C@@]2(C)[C@@H]3C[C@](C)(C(=O)OCc4ccccc4)CC[C@]3(C)CC[C@]12C
inhibition [2]: 90.1%
IC50 [1]: 2400 nM
IC50 at 48 h [3]: 1000 nM
IC50 (A549): 1300 nM
IC50 (MDA-MB-231): 400 nM
IC50 (KB): 600 nM
IC50 (MCF7): 700 nM

C#CCOC(=O)[C@]1(C)CC[C@]2(C)CC[C@]3(C)C4=CC=C5C(=CC(=O)C(O)=C5C)[C@]4(C)CC[C@@]3(C)[C@@H]2C1
IC50 [1]: 1700 nM

C#CCOC(=O)[C@]1(C)CC[C@]2(C)CC[C@]3(C)C4=CC=C5C(=CC(=O)C(OC(=O)N6CCC(N7CCCCC7)CC6)=C5C)[C@]4(C)CC[C@@]3(C)[C@@H]2C1
IC50 at 48 h [3]: 2800 nM
Activity [11]: Toxic
Activity [4]: Non-Toxic
Activity [5]: Non-Toxic
Activity [6]: Non-Toxic
Activity [7]: Non-Toxic
Activity [8]: Non-Toxic
Activity [9]: Non-Toxic
Activity [10]: Non-Toxic
IC50 (MDA-MB-231): 200 nM
